Source: the M2OR odorant receptor database

tested on: T1, OR2M5 D11G; settings: stereoisomer not certain
T1 sequence (whole entry): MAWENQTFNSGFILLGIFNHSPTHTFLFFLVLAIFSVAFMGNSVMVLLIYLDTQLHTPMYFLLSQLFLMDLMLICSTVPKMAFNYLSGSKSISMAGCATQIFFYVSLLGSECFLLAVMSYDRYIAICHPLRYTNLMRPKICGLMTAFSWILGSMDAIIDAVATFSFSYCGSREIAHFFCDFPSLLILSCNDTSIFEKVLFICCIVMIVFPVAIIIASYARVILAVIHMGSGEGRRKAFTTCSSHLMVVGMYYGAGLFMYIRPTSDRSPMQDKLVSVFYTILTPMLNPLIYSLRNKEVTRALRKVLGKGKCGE
Summary of the method: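 Each entry records the cell line, G-protein, co-transfected protein and tags used. Methods varied with the source, often transient luciferase assays in mammalian cell lines. A receptor–molecule pair is called responsive (active) if the original authors judged its signal statistically different from baseline and non-responsive (inactive) otherwise.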

Odorant receptor agonist call, inactive:
CCC1OC(=O)C(O)=C1C (stereo not drawn)
CC1=NC(C)C(C)S1 (stereo not drawn)
CC1=C(O)C(=O)C(C)O1 (stereo not drawn)
Cc1cnc(C)c(C)n1
CCCC(S)CCOC(C)=O (stereo not drawn)
CCCCCCC=CCCC=O
CC1=C(O)C(=O)OC1C (stereo not drawn)
CCC1OC(C)=C(O)C1=O (stereo not drawn)
